According to publication PMC7614804 (Journal of medicinal chemistry, 2022):
Blank lines part the entries; values can stand above or below the molecule they belong to.

Experiments:
Pa MurB [1] = molecular target: T1, Pa MurB (Pseudomonas aeruginosa, UniProt Q9HZM7); experiment: Isothermal titration calorimetry; format: binding
T1 sequence (Q9HZM7 1-339): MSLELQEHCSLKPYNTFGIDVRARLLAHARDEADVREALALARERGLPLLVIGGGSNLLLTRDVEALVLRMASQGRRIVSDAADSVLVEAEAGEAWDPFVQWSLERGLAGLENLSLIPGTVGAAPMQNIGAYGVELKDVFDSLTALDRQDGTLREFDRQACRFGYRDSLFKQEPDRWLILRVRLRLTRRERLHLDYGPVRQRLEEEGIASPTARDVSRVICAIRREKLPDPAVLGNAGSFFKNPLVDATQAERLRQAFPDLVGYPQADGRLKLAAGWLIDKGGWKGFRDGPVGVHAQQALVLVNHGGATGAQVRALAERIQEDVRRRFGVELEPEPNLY
Outline: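 ITC at 25 °C. Pa MurB was dialysed overnight at 4 °C into 25 mM Tris-HCl pH 8.0, 150 mM NaCl; cell and syringe solutions were in the same buffer with 5% DMSO final. Usually 50 μM MurB with 3.0 mM fragment; some runs used 1.0 or 0.5 mM ligand or 200 μM MurB. A 0.4 μL first injection was discarded, then 28 × 1.5 μL every 120 s. One-site fit; LE = −(RTlnKd)/heavy atoms, in kcal/mol per heavy atom.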

Pa MurB [2] = molecular target: T1, Pa MurB; experiment: Surface plasmon resonance; format: binding
Outline: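 Pa MurB amine-coupled to a CM5 chip. Running buffer: 10 mM NaPO4 pH 7, 150 mM NaCl, 2% DMSO, 25 °C. Each test compound at 1 mM in running buffer was injected for 30 s at […], with 320 s dissociation. Each was run twice, in reverse orders, with solvent correction. Response units were compared visually with those of the initial pyrazole fragment hit.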

[3] = Table 3, LE = –(RTlnKd)/(number of heavy atoms)
[4] = Table 5, RU of compound at 1.0 mM compared with RU of fragment 4, n = 2
[5] = Table 5, LE = −(RTlnKd)/(number of heavy atoms)
[6] = Table 3, RU of fragment at 1 mM compared with RU of fragment 4, n = 2
[7] = Table 4, RU of fragment at 1 mM compared with RU of fragment 4, n = 2
[8] = Kd(μM) ITC, Table 4, 50 μM MurB, 3.0 mM fragment, fragment 41: 200 μM MurB
[9] = Table 4, LE = −(RTlnKd)/(number of heavy atoms)
[10] = Table 6, RU of fragment at 1.0 mM compared with RU of fragment 4, n = 2
[11] = Table 6, LE = −(RTlnKd)/(number of heavy atoms)

SMILES: Cc1c(C(=O)O)cc(CCO)n1-c1ccccc1 [Fragment 23]
Kd (Pa MurB [1]; Kd (ITC)): 208 ± 15 µM
LE (Pa MurB [1]; [3]): 0.28 kcal/mol per heavy atom

SMILES: Cc1ccccc1-n1c(C)cc(C(=O)O)c1C(F)(F)F [Fragment 53]
SPR RU>RUf4 1.0 mM (Pa MurB [2]; [4]): yes
LE (Pa MurB [1]; [5]): 0.30 kcal/mol per heavy atom

SMILES: Cc1c(-n2c(C)cc(C(=O)O)c2C(F)(F)F)ccc(Cl)c1Cl [Fragment 55]
SPR RU>RUf4 1.0 mM (Pa MurB [2]; [4]): yes
LE (Pa MurB [1]; [5]): 0.31 kcal/mol per heavy atom

SMILES: Cc1nc(C(=O)O)c(C)n1-c1ccccc1 [Fragment 21]
SPR RU>RUf4 1.0 mM (Pa MurB [2]; [6]): no

SMILES: Cc1c(-n2c(C)cc(C(=O)O)c2C)ccc(Cl)c1Cl [Fragment 52]
LE (Pa MurB [1]; [5]): 0.33 kcal/mol per heavy atom

SMILES: Cc1c(C(=O)O)nnn1-c1ccccc1 [Fragment 19]
SPR RU>RUf4 1.0 mM (Pa MurB [2]; [6]): no
Kd (Pa MurB [1]; Kd(μM) ITC, Table 3, 50 μM MurB, 3.0 mM fragment): 877 ± 154 µM
LE (Pa MurB [1]; [3]): 0.28 kcal/mol per heavy atom

SMILES: Cc1cc(Cl)c(Cl)cc1-n1c(C)cc(C(=O)O)c1C [Fragment 51]
LE (Pa MurB [1]; [5]): 0.33 kcal/mol per heavy atom

SMILES: COc1ccc(-n2ncc(C(=O)O)c2C(F)(F)F)cc1 [Fragment 35]
SPR RU>RUf4 1.0 mM (Pa MurB [2]; [7]): no

SMILES: Cc1cccc(C)c1-n1ncc(C(=O)NS(=O)(=O)c2ccccc2)c1C(F)(F)F [Fragment 62]
SPR RU>RUf4 1.0 mM (Pa MurB [2]; [10]): yes
LE (Pa MurB [1]; [11]): 0.22 kcal/mol per heavy atom

SMILES: Cc1ccccc1-n1c(C)cc(C(=O)O)c1C [Fragment 46]
SPR RU>RUf4 1.0 mM (Pa MurB [2]; [4]): yes
LE (Pa MurB [1]; [5]): 0.34 kcal/mol per heavy atom

SMILES: Cc1cccc(C)c1-n1c(C)cc(C(=O)O)c1C [Fragment 47]
SPR RU>RUf4 1.0 mM (Pa MurB [2]; [4]): no
LE (Pa MurB [1]; [5]): 0.32 kcal/mol per heavy atom

SMILES: Cc1cc(C(=O)O)c(C)n1-c1ccccc1 [Fragment 20]
SPR RU>RUf4 1.0 mM (Pa MurB [2]; [6]): yes
LE (Pa MurB [1]; [3]): 0.34 kcal/mol per heavy atom

SMILES: Cc1cc(C(=O)O)c(C(F)(F)F)n1-c1ccccc1 [Fragment 22]
SPR RU>RUf4 1.0 mM (Pa MurB [2]; [6]): yes
LE (Pa MurB [1]; [3]): 0.28 kcal/mol per heavy atom

SMILES: Cc1cc(C(=O)O)c(C)n1-c1ccc(Cl)cc1 [Fragment 50]
SPR RU>RUf4 1.0 mM (Pa MurB [2]; [4]): no

SMILES: Cc1ccccc1-n1ncc(C(=O)O)c1C(F)(F)F [Fragment 32]
SPR RU>RUf4 1.0 mM (Pa MurB [2]; [7]): yes
LE (Pa MurB [1]; [9]): 0.31 kcal/mol per heavy atom

SMILES: O=C(NS(=O)(=O)c1ccccc1)c1cnn(-c2ccccc2)c1C(F)(F)F [Fragment 60]
SPR RU>RUf4 1.0 mM (Pa MurB [2]; [10]): yes
Kd (Pa MurB [1]; Kd (ITC)): 320 ± 60 µM
Kd (Pa MurB [1]; Kd(μM) ITC, Table 6, 50 μM Pa MurB, 3.0 mM fragment): 324 ± 59 µM
LE (Pa MurB [1]; [11]): 0.18 kcal/mol per heavy atom

SMILES: O=C(O)c1cnn(-c2ccccc2Br)c1C(F)(F)F [Fragment 31]
SPR RU>RUf4 1.0 mM (Pa MurB [2]; [7]): yes
LE (Pa MurB [1]; [9]): 0.29 kcal/mol per heavy atom

SMILES: Cc1cccc(C)c1-n1ncc(C(=O)O)c1C(F)(F)F [Fragment 41]
LE (Pa MurB [1]; [9]): 0.31 kcal/mol per heavy atom

SMILES: CS(=O)(=O)NC(=O)c1cnn(-c2ccccc2)c1C(F)(F)F [Fragment 59]
SPR RU>RUf4 1.0 mM (Pa MurB [2]; [10]): no

SMILES: Cc1cc(C(=O)O)c(C)n1-c1ccc(Cl)c(Cl)c1 [Fragment 48]
SPR RU>RUf4 1.0 mM (Pa MurB [2]; [4]): no
LE (Pa MurB [1]; [5]): 0.33 kcal/mol per heavy atom

SMILES: Cc1cc(C(=O)O)c(C)n1-c1cccc(Cl)c1 [Fragment 49]
SPR RU>RUf4 1.0 mM (Pa MurB [2]; [4]): yes

Further lines, results first:

SPR RU>RUf4 1.0 mM (Pa MurB [2]; [7]): yes
Kd (Pa MurB [1]; [8]): 99 ± 7.2 µM
LE (Pa MurB [1]; [9]): 0.27 kcal/mol per heavy atom
SMILES: Cc1cccc(-n2ncc(C(=O)O)c2C(F)(F)F)c1C [Fragment 38]

SPR RU>RUf4 1.0 mM (Pa MurB [2]; [7]): yes
Kd (Pa MurB [1]; [8]): 85.5 ± 8 µM
LE (Pa MurB [1]; [9]): 0.28 kcal/mol per heavy atom
SMILES: Cc1ccc(-n2ncc(C(=O)O)c2C(F)(F)F)c(C)c1 [Fragment 39]

SPR RU>RUf4 1.0 mM (Pa MurB [2]; [7]): yes
LE (Pa MurB [1]; [9]): 0.31 kcal/mol per heavy atom
SMILES: O=C(O)c1cnn(-c2ccc(Cl)c(Cl)c2)c1C(F)(F)F [Fragment 43, 1-(3,4-Dichlorophenyl)-5-(trifluoromethyl)-1H-pyrazole-4-carboxylic Acid]

SPR RU>RUf4 1.0 mM (Pa MurB [2]; [7]): yes
Kd (Pa MurB [1]; [8]): 208 ± 28 µM
LE (Pa MurB [1]; [9]): 0.23 kcal/mol per heavy atom
SMILES: Cc1cc([N+](=O)[O-])ccc1-n1ncc(C(=O)O)c1C(F)(F)F [Fragment 36]

SPR RU>RUf4 1.0 mM (Pa MurB [2]; [4]): yes
LE (Pa MurB [1]; [5]): 0.32 kcal/mol per heavy atom
SMILES: Cc1c(-n2ncc(C(=O)O)c2C(F)(F)F)ccc(Cl)c1Cl [Fragment 45]

SPR RU>RUf4 1.0 mM (Pa MurB [2]; [4]): yes
LE (Pa MurB [1]; [5]): 0.35 kcal/mol per heavy atom
SMILES: Cc1cc(Cl)c(Cl)cc1-n1ncc(C(=O)O)c1C(F)(F)F [Fragment 44]

LE (Pa MurB [1]; [11]): 0.22 kcal/mol per heavy atom
SMILES: Cc1cc(Cl)c(Cl)cc1-n1ncc(C(=O)NS(=O)(=O)c2ccccc2)c1C(F)(F)F [Fragment 64]

LE (Pa MurB [1]; [5]): 0.32 kcal/mol per heavy atom
SMILES: Cc1cc(Cl)c(Cl)cc1-n1c(C)cc(C(=O)O)c1C(F)(F)F [Fragment 54]

SPR RU>RUf4 1.0 mM (Pa MurB [2]; [7]): yes
LE (Pa MurB [1]; [9]): 0.26 kcal/mol per heavy atom
SMILES: Cc1ccc(C)c(-n2ncc(C(=O)O)c2C(F)(F)F)c1 [Fragment 40]

SPR RU>RUf4 1.0 mM (Pa MurB [2]; [7]): yes
Kd (Pa MurB [1]; [8]): 60.2 ± 4.4 µM
LE (Pa MurB [1]; [9]): 0.29 kcal/mol per heavy atom
SMILES: O=C(O)c1cnn(-c2c(Cl)cccc2Cl)c1C(F)(F)F [Fragment 42]

SPR RU>RUf4 1.0 mM (Pa MurB [2]; [7]): yes
LE (Pa MurB [1]; [9]): 0.27 kcal/mol per heavy atom
SMILES: O=C(O)c1cnn(-c2ccccc2Cl)c1C(F)(F)F [Fragment 30]
